According to ChEMBL document CHEMBL3091368, “Structure-based design, synthesis, and evaluation of imidazo[1,2-b]pyridazine and imidazo[1,2-a]pyridine derivatives as novel dual c-Met and VEGFR2 kinase inhibitors” (Bioorg Med Chem, 2013):
Values after ≈ are worked out from the molar mass of the structure shown.

Legend:
[1] = Kinetic solubility of the compound in second fluid of disintegration test of Japanese pharmacopoeia containing bile acid at pH 6.8 by HPLC analysis; type: physicochemical; conditions: read-out: Kinetic_solubility
Method in brief: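 Kinetic solubility in JP second disintegration fluid with bile acid. Compound DMSO solutions added in small volumes to the aqueous buffer and incubated. Precipitate removed by filter-plate filtration, and dissolved compound in the filtrate quantified by HPLC.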

[2] = Clearance in mouse liver microsomes at 1 umol/L by HPLC analysis; type: ADME, Microsome; conditions: read-out: CLH
Method in brief: (§1)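 Hepatic microsomes at 0.2 mg protein/mL in 50 mmol/L potassium phosphate, pH 7.4, with test compound at 1 µmol/L, incubated at 37 °C. Started by adding an NADPH-generating system (MgCl₂, glucose-6-phosphate, β-NADP⁺, G6P dehydrogenase). Stopped with an equal volume of acetonitrile. Parent compound loss measured by HPLC-UV or LC/MS/MS.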

[3] = Clearance in human liver microsomes at 1 umol/L by HPLC analysis; type: ADME; conditions: read-out: CLH; method in brief: as §1

SMILES	solubility kinetic [1] [µg/mL]	microsomal CLint at 1 µM [2] [µL/min/mg]	microsomal CLint at 1 µM [3] [µL/min/mg]
Cc1ccc(C(=O)Nc2ccc(Oc3ccc4nc(NC(=O)C5CC5)cn4c3)c(F)c2)c(=O)n1-c1ccccc1	92 (≈ 171 µM)	–	–
O=C(Nc1ccc(Oc2ccc3nc(NC(=O)C4CC4)cn3c2)c(F)c1)c1cccn(-c2ccccc2)c1=O	4.7 (≈ 8.98 µM)	15	5
O=C(Nc1ccc(Oc2ccc3nc(NC(=O)C4CC4)cn3n2)c(F)c1)c1cccn(-c2ccccc2)c1=O	3.2 (≈ 6.1 µM)	11	3

Next, values leading:

solubility kinetic [1] [µg/mL]	microsomal CLint at 1 µM [2] [µL/min/mg]	microsomal CLint at 1 µM [3] [µL/min/mg]	SMILES
> 110	10	6	Cc1ccc(C(=O)Nc2ccc(Oc3ccc4nc(NC(=O)C5CC5)cn4c3)c(F)c2)c(=O)n1-c1ccccc1.Cl
> 140	8	11	Cc1ccc(C(=O)Nc2ccc(Oc3ccc4nc(NC(=O)C5CC5)cn4n3)c(F)c2)c(=O)n1-c1ccccc1
